The list is not random: actives were taken first. Their share in the collection is about 4.1%.
Cl transport mod = modulators of human KCC2 chloride dependent transport | Q9H2X9 | KCC2 cells, thallium flux FluoZin-2 fluorescence | B-score of Tl+ flux slope (higher = more flux/activation; lower = inhibition) at 10 µM | hit rate 2.2% among 190,000;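 active = thallium flux slope and its plate-corrected score both differing from the plate sample mean at a set confidence after two filtering rounds, in either direction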;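 also: slope of fluorescence scaled to starting intensity during 10 to 20 s after thallium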
Autophagy mod = alters autophagy in cells | calls only at 10 µM (by protocol) | MEF GFP-LC3 puncta imaging; test concentration mostly 10 µM | hit rate 0.98% among 190,000 | AID 463193;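 active = percentage of spot-positive cells more than 3 SD above its plate mean, without a fluorescence outlier flag or 80% toxicity; inconclusive = no clear call, values can overlap the other calls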;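 also: spot-positive cell cutoff set from DMSO-treated cells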
Redox H2O2 prof = compounds producing H2O2 with reducing agent – biochemical, NIH compound library profiling, artefact control for MLSCN library redox annotation, primary screen; DTT-dependent redox cycling H2O2, phenol red/HRP absorbance; 100% = 100 µM peroxide control, 0% = buffer; hit rate 0.03% among 200,000; activation, % at 10 µM;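 active = activation of at least 50% relative to the plate's high and low controls in the primary single-dose screen; inactive = activation below 50%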;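 also: compound incubated with DTT at 0.8 mM final as the reducing agent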
ROMK primary = modulators of human ROMK potassium channel; P48048; Tet-inducible ROMK, thallium flux fluorescence; actives lie on both sides; B-score at 10 µM; hit rate 2% among 130,000;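 active = signal ratio slope over the read window, or its plate-corrected B-score, at least 3 SD from the plate mean, either direction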;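 also: B-score of the F/F0 ratio slope over 7 to 12 s after thallium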
Dynein cargo inh = dynein cargo transport inhibition | z-score, hits read low | hit rate 0.47% among 220,000 | 3617.4 mouse cells, GR-EGFP nuclear translocation imaging; test concentration mostly 20 µM; stimulated with dexamethasone, 1 µM; stronger effect = lower value;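 active = plate z-score of nuclear minus cytoplasmic receptor signal below a set negative limit, without overly bright fluorescence or cell loss, cut at about -3.5 in these data, passing the limit was not always enough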;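 also: z-score of nuclear minus cytoplasmic ring GR-EGFP intensity difference per well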
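Buffer or medium: tet-free, stripped-serum medium; reagent: dexamethasone at 1.0 µM final, 30 min; incubation: 48 h induction, 1 h compound, 30 min dex at 37 °C; measured by: formaldehyde fixation, Hoechst nuclear stain, 10x automated fluorescence imaging; read-out: nuclear-to-cytoplasmic GR-EGFP distribution per well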
KCC2 secondary = KCC2 (human) modulation, secondary assay | HEK293-KCC2, thallium flux, FluoZin2 fluorescence; stronger effect = higher value | shares compounds with Cl transport mod | normalised thallium flux (F/F0 slope) at 10 µM | hit rate 15% among 3,700 | AID 1713;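 active = thallium flux slope above the same plate's solvent-only control mean plus 3 SD; inconclusive = the two replicate wells disagree; inactive = no significant difference from solvent-only control wells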
KCC2 bumet counter = bumetanide-insensitive thallium flux in KCC2 cells with ouabain, counter-screen; HEK293-KCC2 + bumetanide/ouabain, thallium flux FluoZin2; stronger effect = higher value; hit rate 49% among 3,700; normalized thallium flux at 10 µM; shares compounds with Cl transport mod;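 active = thallium entry rate above the same plate's blocked-transporter control wells by more than 3 SD; inconclusive = the two repeat wells disagree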;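 also: raw slope of fluorescence over initial fluorescence between 10 and 20 s after thallium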
KCC2 sec2 = KCC2 (human) modulation, second secondary assay; normalized thallium flux at 10 µM; HEK293-KCC2, thallium flux FluoZin2 fluorescence; actives lie on both sides; F/F0 rise rate, 10–20 s post-thallium; shares compounds with Cl transport mod; hit rate 23% among 3,700;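 active = thallium flux slope more than 3 SD above or below the plate's solvent-only control mean, mostly below; inconclusive = the two repeat wells disagreed; inactive = no significant shift from solvent-only controls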;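 also: raw slope with 0.1% DMSO as baseline and bumetanide as block control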
HEK counter1 = acts in parental HEK cells, KCC2 counter-screen; shares compounds with Cl transport mod; HEK293 parental cells, thallium flux FluoZin2, ouabain; baseline-ratio fluorescence slope, 10–20 s after thallium; hit rate 46% among 3,700; thallium flux rate (normalised fluorescence) at 10 µM; AID 1716;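 active = thallium flux rate significantly above the same plate's solvent-only control wells, beyond their mean plus 3 SD; inconclusive = the two replicate wells gave conflicting results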
KCC2 retest ouab = confirmation of human KCC2 modulators with ouabain; AID 1717; HEK293-KCC2, thallium flux FluoZin2 fluorescence; bidirectional: low = inhibitor, high = activator; hit rate 48% among 3,700; shares compounds with Cl transport mod; raw Tl+ flux slope (below DMSO = inhibition, above = activation) at 10 µM;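 active = thallium flux slope beyond 3 SD from same-plate DMSO control mean in most replicates, usually higher, sometimes lower; inconclusive = repeat tests gave conflicting results; inactive = no significant difference from controls in most replicates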;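 also: slope of initial-normalized fluorescence between seconds 10 and 20 after thallium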
HEK293 Tl flux2 = acts in parental HEK cells, second KCC2 counter-screen; HEK293 parental, thallium flux FluoZin-2 fluorescence slope; thallium flux slope at 10 µM; shares compounds with Cl transport mod; hit rate 33% among 3,700;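 active = thallium flux slope above the same plate's solvent-control mean plus 3 SD in both duplicate wells; inconclusive = duplicate wells that disagreed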;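 also: run without ouabain in cells lacking the KCC2 cotransporter; slope of fluorescence scaled to its starting value between 10 and 20 s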
* = called active by the depositor.

For O=C(O)CCc1ccc(-c2ccc(F)cc2)n1CC1CCCO1 (stereo unspecified) the results were Cl transport mod 0.6, Autophagy mod inactive, Redox H2O2 prof 2 and Dynein cargo inh -0.39.
Screening CCN(CC)c1ccc(/C=C(\C#N)c2ccccn2)cc1 returned Cl transport mod -0.55, Autophagy mod inactive, Redox H2O2 prof 0, ROMK primary 1.8 and Dynein cargo inh 0.97.
For CN(C)c1oc(-c2ccccc2Cl)nc1C#N the results were Cl transport mod -1.8, Autophagy mod inactive, Redox H2O2 prof 1 and Dynein cargo inh -0.21.
Screening Cc1ccsc1/C=N\NC(=O)c1ccc2c(c1)OCO2 returned Cl transport mod 5.9*, Autophagy mod inactive, Redox H2O2 prof -11, Dynein cargo inh 2.5, KCC2 secondary 0.0066, KCC2 bumet counter 0.0063*, KCC2 sec2 0.027, HEK counter1 0.011*, KCC2 retest ouab 0.02 and HEK293 Tl flux2 inconclusive.
`O=C(c1ccc(S(=O)(=O)c2cccc(Cl)c2)c([N+](=O)[O-])c1)N1CCN(c2ccccn2)CC1` gave Cl transport mod -5*, Autophagy mod inactive, Redox H2O2 prof 0, ROMK primary -1.5, Dynein cargo inh -1.1, KCC2 secondary 0.0058, KCC2 bumet counter 0.0046, KCC2 sec2 0.022*, HEK counter1 0.0077, KCC2 retest ouab inconclusive and HEK293 Tl flux2 0.01.
`COc1cc2c(cc1NC(=O)CSc1ccc(Cl)cc1)oc1ccccc12` gave Cl transport mod 0.4, Autophagy mod inactive, Redox H2O2 prof 3, ROMK primary 0.3 and Dynein cargo inh -0.31.
`C=CCn1c(-c2ccc(Cl)cc2)c[nH]c1=S` gave Cl transport mod 5.2*, Autophagy mod inactive, Redox H2O2 prof 1, ROMK primary -0.43, Dynein cargo inh 0.048, KCC2 secondary inconclusive, KCC2 bumet counter 0.029*, KCC2 sec2 0.034, HEK counter1 0.011*, KCC2 retest ouab 0.026 and HEK293 Tl flux2 inconclusive.
For CN(Cc1ccccc1)C(=O)CSc1nc2ccccc2c(=O)n1Cc1ccco1 the results were Cl transport mod -3.5*, Autophagy mod inactive, Redox H2O2 prof -1, Dynein cargo inh -0.68, KCC2 secondary 0.0072, KCC2 bumet counter 0.0031*, KCC2 sec2 0.026*, HEK counter1 0.0058*, KCC2 retest ouab 0.015* and HEK293 Tl flux2 inconclusive.
For O=C(NC(=S)Nc1nc(-c2ccc(Br)cc2)cs1)c1ccco1 the results were Cl transport mod 5.5*, Autophagy mod inactive, Redox H2O2 prof -1, ROMK primary 1.6, Dynein cargo inh -0.48, KCC2 secondary 0.0063, KCC2 bumet counter 0.0078*, KCC2 sec2 0.029, HEK counter1 0.011*, KCC2 retest ouab 0.021 and HEK293 Tl flux2 0.011*.
`O=C(CSc1ncccn1)NCc1cccc(Cl)c1` gave Cl transport mod 0.037, Autophagy mod inactive, Redox H2O2 prof 0, ROMK primary -1 and Dynein cargo inh -0.88.
For CCc1c(C)sc(NC(=O)c2cc(C)on2)c1C#N the results were Cl transport mod 1.8, Autophagy mod inactive, Redox H2O2 prof 2, ROMK primary 2.6 and Dynein cargo inh 0.71.
`CCCc1cc(C(=O)Nc2sc(C)c(CC)c2C#N)no1` gave Cl transport mod 9.7*, Autophagy mod inactive, Redox H2O2 prof 0, Dynein cargo inh 0.14, KCC2 secondary 0.012, KCC2 bumet counter 0.026*, KCC2 sec2 0.037, HEK counter1 0.021*, KCC2 retest ouab 0.029* and HEK293 Tl flux2 0.013*.
O=C(CN1CCN(c2ccccn2)CC1)Nc1ccc2ccccc2c1 was read as Autophagy mod inactive, Redox H2O2 prof 0, ROMK primary -0.57, Dynein cargo inh -0.48, KCC2 secondary 0.0066, KCC2 bumet counter 0.0042, KCC2 sec2 0.029, HEK counter1 0.0077, KCC2 retest ouab 0.017 and HEK293 Tl flux2 0.0097.
`O=C1CC(c2ccccc2F)C2=C(COC2=O)N1` (stereo unspecified) gave Cl transport mod 0.6, Autophagy mod inactive, Redox H2O2 prof -1, ROMK primary -0.64 and Dynein cargo inh 0.31.
Screening COCCN(CCOC)S(=O)(=O)c1ccc(C(=O)Nc2ccc([N+](=O)[O-])cc2OC)cc1 returned Cl transport mod -0.023, Autophagy mod inactive, Redox H2O2 prof -2, ROMK primary 0.49 and Dynein cargo inh -0.087.
COc1ccc(OCC(=O)Nc2ccc(N3CCOCC3)c(Cl)c2)cc1 was read as Cl transport mod 0.48, Autophagy mod inactive, Redox H2O2 prof 2 and Dynein cargo inh 2.5.
For COCCCn1[nH]c2c3c(ccc2c1=O)C(=O)c1ccccc1C3=O the results were Autophagy mod inactive, Redox H2O2 prof 0, Dynein cargo inh -1.7, KCC2 secondary 0.005, KCC2 bumet counter inconclusive, KCC2 sec2 0.03, HEK counter1 0.008, KCC2 retest ouab 0.019 and HEK293 Tl flux2 0.012.
For O=C(N/N=C/c1ccncc1)c1cccc(S(=O)(=O)Nc2ccc(Cl)cc2)c1 the results were Cl transport mod 0.049 and Dynein cargo inh 3.1.
For CC(=O)OCCNc1cc(Sc2nc3ccccc3[nH]2)c2nonc2c1[N+](=O)[O-] the results were Cl transport mod -0.59, Autophagy mod inactive, Redox H2O2 prof 1 and Dynein cargo inh -2.2.
O=C(CCn1ccnc1)Nc1ccc2ccccc2c1 was read as Cl transport mod -0.38, Autophagy mod inactive, Redox H2O2 prof -1, ROMK primary -0.94 and Dynein cargo inh -0.32.

High-throughput results (PubChem)
